Publication PMC9306620 (Clinical Pharmacology in Drug Development, 2022)
Several values for one entry are separate records, joined by “and”; a condition that tells them apart may be missing. Identical values can stand only once. Like-named read-outs stand apart in the source and are kept apart here.

What was measured:
[1] = Part 2: food effect on plasma pharmacokinetics of the tablet formulation; format: in vivo, healthy participants; conditions: for AUC(0-t) / AUC(0-inf) / Cmax: human, plasma, oral, 200 mg, geometric LS mean, part 2, analysis of variance; for AUC(0-t): AUC0-t; for AUC(0-inf): AUC0-∞
In short: (§1)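 Randomized, open-label, single-dose crossover in healthy adults aged 18–55, with periods separated by a ≥7-day washout. Each oral 200 mg dose was given as two 100-mg units. Plasma was sampled 40 min predose and 1–96 h postdose and assayed by UHPLC-MS/MS. Noncompartmental parameters used actual sampling times. ln-AUC0-t, AUC0-∞ and Cmax were analysed by linear mixed-effects model (treatment, period, sequence fixed; participant random) with 90% CIs.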

[2] = test system: uridine diphosphate glucuronosyltransferase 1A1; conditions: in vitro; cited from earlier work
[3] = cited from earlier work
[4] = test system: organic anion-transporting polypeptide 1B3; conditions: in vitro; cited from earlier work
[5] = Part 2: safety and tolerability; format: in vivo, healthy participants; conditions: for Adverse events: abdominal distention (drug related) / Adverse events: anxiety / Adverse events: any event / Adverse events: diarrhea (drug related) / Adverse events: dysmenorrhea / Adverse events: eye irritation / Adverse events: rash maculopapular (drug related, led to withdrawal): part 2, tablet 200 mg
In short: (§2)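 Safety followed a single oral 200 mg dose given as two 100-mg capsules or tablets. Adverse events, clinical laboratory tests, vital signs, 12-lead ECG and physical examination were monitored. The safety population was all participants receiving ≥1 dose, summarized descriptively by treatment. AEs occurring later than last treatment + 5 days were not counted. The investigator assessed each AE for drug relatedness.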

[6] = drug interaction studies; cited from earlier work
[7] = test system: HIV-1 subtypes; conditions: in vitro; cited from earlier work
[8] = format: in vivo, healthy participants; conditions: 200 mg, moderate-fat meal; for AUC(0-t) / AUC(0-inf) / Cmax: human, plasma, oral, geometric LS mean, part 1, analysis of variance, n = 18; for AUC(0-t): AUC0-t; for AUC(0-inf): AUC0-∞
In short: as §1

[9] = Part 1: safety and tolerability; format: in vivo, healthy participants; conditions: N = 18
In short: as §2

[10] = test system: HIV-1; conditions: 200-mg dose, treatment-naive adults with HIV-1, phase IIa; cited from earlier work
[11] = tablet 200 mg, high fat, n = 21
[12] = tablet 200 mg, moderate fat, n = 20
[13] = tablet 200 mg, high fat vs fasted, part 2
[14] = tablet 200 mg, moderate fat vs fasted, part 2

Q: With `C=C(C)[C@@H]1CC[C@]2(NCCN3CCS(=O)(=O)CC3)CC[C@]3(C)[C@H](CC[C@@H]4[C@@]5(C)CC=C(C6=CC[C@@](CF)(C(=O)O)CC6)C(C)(C)[C@@H]5CC[C@]43C)[C@@H]12` [GSK3640254] as the compound, how does the AUC(0-t) ([1]; tablet 200 mg, fasted, n = 13) read?
A: Its AUC(0-t) is 12200 ng·h/mL.

Q: What about the AUC(0-t) [1, 11] of the same compound?
A: The AUC(0-t) was 34100 ng·h/mL.

Q: And the AUC(0-t) [1, 12]?
A: The AUC(0-t) was 38500 ng·h/mL.

Q: And the AUC(0-inf) ([1]; tablet 200 mg, fasted, n = 10)?
A: Its AUC(0-inf) is 14200 ng·h/mL.

Q: What about the AUC(0-inf) [1, 11] of the same compound?
A: The AUC(0-inf) was 36900 ng·h/mL.

Q: What about the AUC(0-inf) [1, 12] of the same compound?
A: Its AUC(0-inf) is 41600 ng·h/mL.

Q: What about the Cmax ([1]; tablet 200 mg, fasted, n = 13) of the same compound?
A: The Cmax was 351 ng/mL.

Q: And the Cmax [1, 11]?
A: The Cmax was 1080 ng/mL.

Q: And the Cmax [1, 12]?
A: The Cmax was 1440 ng/mL.

Q: What about the “AUC0-t, geometric LS mean ratio compared with fasted conditions” value [1, 13] of the same compound?
A: The value was 2.79.

Q: And the “AUC0-∞, geometric LS mean ratio compared with fasted conditions” value [1, 13]?
A: Its value is 2.59.

Q: And the “Cmax, geometric LS mean ratio compared with fasted conditions” value [1, 13]?
A: Its value is 3.08.

Q: What about the “mean Cmax, fold higher than under fasted conditions” value ([1]; tablet 200 mg, high-fat conditions, part 2) of the same compound?
A: The value was about 3 fold.

Q: And the “AUC0-t, geometric LS mean ratio compared with fasted conditions” value [1, 14]?
A: The value was 3.15.

Q: And the “AUC0-∞, geometric LS mean ratio compared with fasted conditions” value [1, 14]?
A: The value was 2.93.

Q: What about the “Cmax, geometric LS mean ratio compared with fasted conditions” value [1, 14] of the same compound?
A: The value was 4.10.

Q: And the “mean estimate for CL/F, lower than under fasted conditions” value ([1]; tablet 200 mg, moderate- or high-fat conditions, part 2)?
A: Its value is over 60%.

Q: And the “mean Cmax, fold higher than under fasted conditions” value ([1]; tablet 200 mg, moderate-fat conditions, part 2)?
A: Its value is “≈ 4 fold”.

Q: What about the “t1/2, arithmetic mean (SD)” value ([1]; tablet, single dose 200 mg, fasted conditions, part 2, n = 10) of the same compound?
A: Its value is 25.9 (3.33) hour.

Q: And the “t1/2, arithmetic mean (SD)” value ([1]; tablet, single dose 200 mg, high-fat conditions, part 2, N = 21)?
A: The value was 25.1 (4.18) hour.

Q: And the “t1/2, geometric mean (%CVb)” value ([1]; tablet, single dose 200 mg, moderate-fat conditions, part 2, N = 20)?
A: The value was 24.9 (18.0) hour.

Q: What about the “inhibition of uridine diphosphate glucuronosyltransferase 1A1” value [2] of the same compound?
A: The value was “inhibitor”.

Q: What about the estimated half-life ([3]; 200-mg dose, healthy participants) of the same compound?
A: The estimated half-life was “approximately 22.6 hours”.

Q: What about the tolerability ([3]; phase I studies in healthy participants, headache most common AE) of the same compound?
A: Its tolerability is “generally well tolerated”.

Q: What about the “inhibition of organic anion-transporting polypeptide 1B3” value [4] of the same compound?
A: The value was “inhibitor”.

Q: What about the “Adverse events: abdominal distention (drug related)” value ([5]; fasted, N = 19) of the same compound?
A: Its value is 0 n (%).

Q: What about the “Adverse events: anxiety” value ([5]; fasted, N = 19) of the same compound?
A: Its value is 0 n (%).

Q: What about the “Adverse events: any event” value ([5]; fasted, N = 19) of the same compound?
A: Its value is 0 n (%).

Q: What about the “Adverse events: diarrhea (drug related)” value ([5]; fasted, N = 19) of the same compound?
A: The value was 0 n (%).

Q: What about the “Adverse events: dysmenorrhea” value ([5]; fasted, N = 19) of the same compound?
A: The value was 0 n (%).

Q: And the “Adverse events: eye irritation” value ([5]; fasted, N = 19)?
A: Its value is 0 n (%).

Q: What about the “Adverse events: rash maculopapular (drug related, led to withdrawal)” value (“Adverse events: rash maculopapular” below) ([5]; fasted, N = 19) of the same compound?
A: Its value is 0 n (%).

Q: What about the “Adverse events: abdominal distention (drug related)” value ([5]; high fat, N = 21) of the same compound?
A: Its value is 1 (5) n (%).

Q: What about the “Adverse events: anxiety” value ([5]; high fat, N = 21) of the same compound?
A: The value was 1 (5) n (%).

Q: What about the “Adverse events: any event” value ([5]; high fat, N = 21) of the same compound?
A: Its value is 5 (24%) n (%) and 5 (24) n (%).

Q: And the “Adverse events: diarrhea (drug related)” value ([5]; high fat, N = 21)?
A: The value was 2 n (%) and 2 (10) n (%).

Q: What about the “Adverse events: dysmenorrhea” value ([5]; high fat, N = 21) of the same compound?
A: The value was 1 (5) n (%).

Q: What about the “Adverse events: eye irritation” value ([5]; high fat, N = 21) of the same compound?
A: Its value is 0 n (%).

Q: And the “Adverse events: rash maculopapular” value ([5]; high fat, N = 21)?
A: Its value is 1 (5) n (%).

Q: And the “Adverse events: abdominal distention (drug related)” value ([5]; moderate fat, N = 20)?
A: Its value is 0 n (%).

Q: And the “Adverse events: anxiety” value ([5]; moderate fat, N = 20)?
A: Its value is 0 n (%).

Q: What about the “Adverse events: any event” value ([5]; moderate fat, N = 20) of the same compound?
A: The value was 0 n (%).

Q: What about the “Adverse events: diarrhea (drug related)” value ([5]; moderate fat, N = 20) of the same compound?
A: Its value is 0 n (%).

Q: What about the “Adverse events: dysmenorrhea” value ([5]; moderate fat, N = 20) of the same compound?
A: Its value is 0 n (%).

Q: And the “Adverse events: eye irritation” value ([5]; moderate fat, N = 20)?
A: The value was 0 n (%).

Q: What about the “Adverse events: rash maculopapular” value ([5]; moderate fat, N = 20) of the same compound?
A: Its value is 0 n (%).

Q: And the “participants reporting AEs considered related to the study treatment” value ([5]; part 2, tablets 200 mg, high-fat conditions)?
A: The value was 10%.

Q: And the “highest incidence of adverse events” value ([5]; tablet 200 mg, high-fat conditions)?
A: The value was 24%.

Q: What about the “effect on the pharmacokinetics of combined oral contraceptives” value [6] of the same compound?
A: The value was “no meaningful effect”.

Q: And the “effect on the pharmacokinetics of dolutegravir” value [6]?
A: The value was “no meaningful effect”.

Q: And the “effect on the pharmacokinetics of tenofovir alafenamide” value [6]?
A: The value was “no meaningful effect”.

Q: And the “inhibition across various HIV-1 subtypes” value [7]?
A: Its value is “broad‐spectrum potent inhibition”.

Q: And the AUC(0-t) ([8]; capsule)?
A: Its AUC(0-t) is 33700 ng·h/mL.

Q: What about the AUC(0-t) ([8]; tablet) of the same compound?
A: The AUC(0-t) was 33800 ng·h/mL.

Q: What about the AUC(0-inf) ([8]; capsule) of the same compound?
A: Its AUC(0-inf) is 36900 ng·h/mL.

Q: What about the AUC(0-inf) ([8]; tablet) of the same compound?
A: Its AUC(0-inf) is 36900 ng·h/mL.

Q: What about the Cmax ([8]; capsule) of the same compound?
A: The Cmax was 1200 ng/mL.

Q: What about the Cmax ([8]; tablet) of the same compound?
A: The Cmax was 1310 ng/mL.

Q: And the “AUC0-t, geometric LS mean ratio” value ([8]; tablet vs capsule, part 1)?
A: The value was 1.00.

Q: What about the “AUC0-∞, geometric LS mean ratio” value ([8]; tablet vs capsule, part 1) of the same compound?
A: Its value is 0.998.

Q: What about the “Cmax, geometric LS mean ratio” value ([8]; tablet vs capsule, part 1) of the same compound?
A: Its value is 1.09.

Q: And the “Adverse events: abdominal distention (drug related)” value ([9]; part 1, capsule 200 mg)?
A: Its value is 0 n (%).

Q: And the “Adverse events: anxiety” value ([9]; part 1, capsule 200 mg)?
A: Its value is 0 n (%).

Q: What about the “Adverse events: diarrhea (drug related)” value ([9]; part 1, capsule 200 mg) of the same compound?
A: The value was 0 n (%).

Q: And the “Adverse events: dysmenorrhea” value ([9]; part 1, capsule 200 mg)?
A: The value was 0 n (%).

Q: And the “Adverse events: eye irritation” value ([9]; part 1, capsule 200 mg)?
A: The value was 0 n (%).

Q: And the “Adverse events: rash maculopapular” value ([9]; part 1, capsule 200 mg)?
A: Its value is 0 n (%).

Q: What about the “Adverse events: abdominal distention (drug related)” value ([9]; part 1, tablet 200 mg) of the same compound?
A: Its value is 0 n (%).

Q: And the “Adverse events: anxiety” value ([9]; part 1, tablet 200 mg)?
A: The value was 0 n (%).

Q: What about the “Adverse events: any event” value ([9]; part 1, tablet 200 mg) of the same compound?
A: Its value is 1 (6) n (%).

Q: And the “Adverse events: diarrhea (drug related)” value ([9]; part 1, tablet 200 mg)?
A: Its value is 0 n (%).

Q: What about the “Adverse events: dysmenorrhea” value ([9]; part 1, tablet 200 mg) of the same compound?
A: Its value is 0 n (%).

Q: And the “Adverse events: eye irritation” value ([9]; part 1, tablet 200 mg)?
A: The value was 1 (6%) n (%) and 1 (6) n (%).

Q: What about the “Adverse events: rash maculopapular” value ([9]; part 1, tablet 200 mg) of the same compound?
A: Its value is 0 n (%).

Q: What about the “reduction in plasma HIV-1 RNA” value [10] of the same compound?
A: Its value is “approximately 2 log10”.
